Experimental data published in PMC4547362 (Molecular cancer therapeutics, 2015).
Like-named read-outs stand apart in the source and are kept apart here. Blank lines part the entries; values can stand above or below the molecule they belong to.

What was measured:
[1] = tested on: Stat5a/b; experiment: Stat5a/b activation and transcriptional activity, side-by-side with IST5-002; type: cell-based
[2] = biological target: T1, Stat3 (Homo sapiens, UniProt P40763); experiment: IL-6-induced Stat3 nuclear translocation in DU145 cells, immunofluorescence; type: cell-based; settings: IL-6 5 nM, IST5-002 even at 50 μM
T1 sequence (P40763 whole entry): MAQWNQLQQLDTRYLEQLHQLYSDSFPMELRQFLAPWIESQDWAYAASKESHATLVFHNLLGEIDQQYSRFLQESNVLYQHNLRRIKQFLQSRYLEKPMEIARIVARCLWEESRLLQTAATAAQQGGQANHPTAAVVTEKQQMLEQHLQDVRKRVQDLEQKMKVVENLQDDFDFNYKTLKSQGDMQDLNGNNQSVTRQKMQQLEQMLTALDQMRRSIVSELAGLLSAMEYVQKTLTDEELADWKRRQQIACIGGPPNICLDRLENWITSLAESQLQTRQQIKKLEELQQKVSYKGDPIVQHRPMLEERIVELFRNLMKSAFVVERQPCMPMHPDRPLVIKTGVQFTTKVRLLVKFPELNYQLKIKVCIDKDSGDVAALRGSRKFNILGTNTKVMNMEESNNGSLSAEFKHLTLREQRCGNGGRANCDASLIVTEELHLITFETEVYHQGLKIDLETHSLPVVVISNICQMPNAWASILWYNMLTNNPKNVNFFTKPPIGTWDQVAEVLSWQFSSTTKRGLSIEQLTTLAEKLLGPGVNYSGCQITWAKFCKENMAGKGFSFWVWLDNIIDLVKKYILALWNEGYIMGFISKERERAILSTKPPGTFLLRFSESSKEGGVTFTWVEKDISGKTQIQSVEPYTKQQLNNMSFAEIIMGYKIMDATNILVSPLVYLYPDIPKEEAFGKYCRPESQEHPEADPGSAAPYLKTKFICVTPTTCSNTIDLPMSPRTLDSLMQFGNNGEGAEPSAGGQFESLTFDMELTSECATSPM

[3] = tested on: Stat1; settings: cited from earlier work
[4] = tested on: Stat5; settings: cited from earlier work
[5] = tested on: A549, CAPAN, T47D, HT1080, HepG2, COS-7, RC170N, CWR22Rv1, K562 cells; type: cell-based
[6] = tested on: CWR22Rv1 cells; experiment: Dead cell count by trypan blue exclusion, CWR22Rv1; type: cell-based, human; settings: 25 μM, 24 h
[7] = tested on: CWR22Rv1 cells; experiment: Viability of CWR22Rv1 cells after Stat5a/b shRNA or control shRNA, trypan blue; type: cell-based, human; settings: 12.5 μM, 48 h
[8] = biological target: Stat5b (Homo sapiens, UniProt P51692); experiment: Stat5b luciferase reporter gene assay; type: cell-based; settings: read-out: IC50, transcriptional activity of Stat5b; PC-3 cells, β-casein-luciferase, hPrl 10 nM 16 h
Chain of Stat5b (P51692 whole entry, species assumed): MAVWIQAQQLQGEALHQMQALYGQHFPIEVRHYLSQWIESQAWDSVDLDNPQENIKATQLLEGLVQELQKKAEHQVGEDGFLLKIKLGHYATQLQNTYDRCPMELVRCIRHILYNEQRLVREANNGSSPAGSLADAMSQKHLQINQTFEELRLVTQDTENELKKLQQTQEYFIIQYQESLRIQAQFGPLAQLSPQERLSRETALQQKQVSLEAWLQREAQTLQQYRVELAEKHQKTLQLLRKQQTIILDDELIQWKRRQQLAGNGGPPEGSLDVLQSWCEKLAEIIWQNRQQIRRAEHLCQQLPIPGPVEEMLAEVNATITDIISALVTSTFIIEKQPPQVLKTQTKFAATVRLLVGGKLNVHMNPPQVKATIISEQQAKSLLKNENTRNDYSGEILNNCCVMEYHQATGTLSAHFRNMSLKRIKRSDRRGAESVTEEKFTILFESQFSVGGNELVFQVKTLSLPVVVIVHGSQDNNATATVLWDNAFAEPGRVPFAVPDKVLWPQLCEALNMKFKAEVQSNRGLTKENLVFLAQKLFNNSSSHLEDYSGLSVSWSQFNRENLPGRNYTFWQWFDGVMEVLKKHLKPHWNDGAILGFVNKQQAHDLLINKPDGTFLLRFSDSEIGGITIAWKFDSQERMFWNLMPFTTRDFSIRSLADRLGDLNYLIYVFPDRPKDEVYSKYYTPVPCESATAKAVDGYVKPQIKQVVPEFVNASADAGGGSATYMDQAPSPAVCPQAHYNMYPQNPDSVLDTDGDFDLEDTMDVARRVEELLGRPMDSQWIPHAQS

[9] = biological target: T2, Stat5a (Homo sapiens, UniProt P42229); experiment: Prl-induced nuclear translocation of Stat5a in PC-3 cells, immunofluorescence; type: cell-based; settings: 2 h, hPrl 10 nM 30 min
T2 sequence (P42229 1-794): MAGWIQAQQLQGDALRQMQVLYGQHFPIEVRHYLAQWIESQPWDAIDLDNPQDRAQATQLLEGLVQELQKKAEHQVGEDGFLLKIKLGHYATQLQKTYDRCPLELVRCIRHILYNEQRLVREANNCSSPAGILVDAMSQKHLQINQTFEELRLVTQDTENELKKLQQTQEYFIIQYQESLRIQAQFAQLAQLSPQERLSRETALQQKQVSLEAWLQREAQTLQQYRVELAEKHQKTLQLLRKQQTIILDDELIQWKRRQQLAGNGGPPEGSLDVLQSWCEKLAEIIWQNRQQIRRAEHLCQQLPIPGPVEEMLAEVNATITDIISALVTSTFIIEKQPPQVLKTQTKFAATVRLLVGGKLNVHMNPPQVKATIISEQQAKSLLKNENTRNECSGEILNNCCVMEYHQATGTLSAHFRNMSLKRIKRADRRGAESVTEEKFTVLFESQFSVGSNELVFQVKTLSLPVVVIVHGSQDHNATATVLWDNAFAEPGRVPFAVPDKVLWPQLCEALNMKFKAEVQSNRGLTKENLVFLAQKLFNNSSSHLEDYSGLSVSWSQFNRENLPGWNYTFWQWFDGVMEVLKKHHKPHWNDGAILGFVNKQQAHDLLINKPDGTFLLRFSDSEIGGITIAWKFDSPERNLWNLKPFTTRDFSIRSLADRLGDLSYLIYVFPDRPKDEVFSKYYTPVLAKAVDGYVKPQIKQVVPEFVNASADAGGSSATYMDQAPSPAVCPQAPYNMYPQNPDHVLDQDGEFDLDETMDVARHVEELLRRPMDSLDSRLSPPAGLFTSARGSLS
How it was run: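 PC-3 cells were infected with adenoviral wild-type Stat5a and prolactin receptor (MOI 4), serum-starved, pretreated 2 h with test compound or control compound, and stimulated 30 min with 10 nM prolactin. Fixed cells were stained with rabbit anti-Stat5 pAb (1:200) and fluorescein goat anti-rabbit IgG (1:200).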

[10] = biological target: Stat5a/b (Homo sapiens, UniProt P42229); experiment: EMSA of Stat5a/b binding to DNA; type: cell-based; settings: 25 μM, COS-7 cells, compared to Ctrl-treated cells
How it was run: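 COS-7 cells were transiently co-transfected with Stat5a and prolactin receptor plasmids, then serum-starved 10 h. They were pretreated 2 h with test compound or control compound and stimulated 30 min with 10 nM human prolactin. DNA binding was probed with the beta-casein gene Stat5 response element.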

[11] = tested on: caspase-3; experiment: Caspase-3 activation assay, CWR22Rv1; type: cell-based, human; settings: 12.5 μM, CWR22Rv1, 72 h
How it was run: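 CWR22Rv1 cells were exposed to 12.5 μM test compound or vehicle for set periods. Caspase-3 was captured with anti-caspase-3 mAb, and its cleavage of AFC substrate was read fluorometrically at 505 nm. In the rescue arm, cells were first infected with adenovirus carrying constitutively active Stat5a (MOI 2).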

[12] = tested on: K562, KCL22 and BV173 cells (parental and imatinib-resistant); experiment: Growth of CML cell lines, trypan blue cell counts and colony formation; type: cell-based; settings: 5 μM, trypan blue exclusion and colony formation assay
[13] = biological target: T3, Stat5a/b (Homo sapiens, UniProt P42229+P51692); experiment: Bcr-Abl-driven Stat5a/b phosphorylation in K562 cells, immunoblot; type: cell-based; settings: 3 h
T3 sequence (P51692 whole entry, one chain of several): as the sequence (P51692 whole entry, species assumed) above

[14] = biological target: Stat5a/b (Mus musculus, UniProt P42230+P42232); type: cell-based; settings: read-out: IC50, phosphorylation of Stat5a/b; HC-11 cells, 2 h, then hPrl 30 min
[15] = tested on: Stat5a/b target genes in K562 cells; experiment: RNA expression profiling of K562 cells; type: cell-based; settings: 5 μM, 48 h
How it was run: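 RNA from vehicle- and test compound-treated cells, alongside Stat5a/b-shRNA and scramble-shRNA cells, was profiled in triplicate on Affymetrix Human Gene 1.0 ST arrays. Differential expression versus the matching control used t-tests with false discovery rate correction.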

[16] = tested on: CWR22Rv1 cells; experiment: Nucleosomal DNA fragmentation ELISA, CWR22Rv1; type: cell-based, human; settings: 25 μM, 24 h, CWR22Rv1, parallel wells
[17] = biological target: Bcr-Abl (Homo sapiens, UniProt P00519+P11274); experiment: Bcr-Abl tyrosine phosphorylation in K562 cells, immunoblot; type: cell-based
[18] = tested on: Bcl-xL and cyclin D1; experiment: Expression of Stat5a/b target genes cyclin D1 and Bcl-xL in PC cells, immunoblot; type: cell-based, human; settings: CWR22Rv1 and LNCaP cells, 48 h or 25 μM time course
[19] = biological target: PAK1/2 (Homo sapiens, UniProt Q13153+Q13177)
Chain of PAK1/2 (Q13153 whole entry): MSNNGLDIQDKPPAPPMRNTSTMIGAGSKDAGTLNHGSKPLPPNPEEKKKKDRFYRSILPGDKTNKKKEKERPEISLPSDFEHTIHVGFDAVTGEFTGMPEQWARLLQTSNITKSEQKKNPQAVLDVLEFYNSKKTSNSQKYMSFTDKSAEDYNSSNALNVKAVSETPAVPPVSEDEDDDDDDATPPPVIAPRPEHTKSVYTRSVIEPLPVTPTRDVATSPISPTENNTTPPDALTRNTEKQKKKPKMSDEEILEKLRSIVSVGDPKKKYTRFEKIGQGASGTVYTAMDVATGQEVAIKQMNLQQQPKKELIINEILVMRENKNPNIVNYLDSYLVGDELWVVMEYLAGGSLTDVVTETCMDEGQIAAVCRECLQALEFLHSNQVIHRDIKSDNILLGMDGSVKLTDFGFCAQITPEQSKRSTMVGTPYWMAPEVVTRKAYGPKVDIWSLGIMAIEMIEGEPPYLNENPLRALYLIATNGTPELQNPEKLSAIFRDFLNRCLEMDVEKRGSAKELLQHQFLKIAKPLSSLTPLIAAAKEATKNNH
Chain of PAK1/2 (Q13177 whole entry): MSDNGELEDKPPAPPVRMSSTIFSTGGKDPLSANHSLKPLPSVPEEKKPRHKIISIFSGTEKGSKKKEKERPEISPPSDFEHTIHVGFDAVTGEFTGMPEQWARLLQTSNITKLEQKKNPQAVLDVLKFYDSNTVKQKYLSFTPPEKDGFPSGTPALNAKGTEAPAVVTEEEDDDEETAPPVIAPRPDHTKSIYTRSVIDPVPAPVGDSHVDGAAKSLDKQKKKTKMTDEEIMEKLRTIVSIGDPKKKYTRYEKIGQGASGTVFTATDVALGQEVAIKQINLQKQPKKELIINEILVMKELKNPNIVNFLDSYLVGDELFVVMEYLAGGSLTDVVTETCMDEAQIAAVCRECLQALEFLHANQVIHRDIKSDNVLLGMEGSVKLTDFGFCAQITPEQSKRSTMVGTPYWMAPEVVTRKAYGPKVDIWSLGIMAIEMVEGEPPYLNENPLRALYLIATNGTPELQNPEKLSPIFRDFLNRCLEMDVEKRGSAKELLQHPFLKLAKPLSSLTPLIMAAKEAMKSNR

[20] = tested on: CWR22Rv1 xenograft tumors; experiment: CWR22Rv1 prostate cancer xenograft tumor growth in nude mice; type: in vivo; settings: for decrease of nuclear Stat5a/b content in tumors: compared to vehicle (HPC)
How it was run: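 Castrated male athymic nude mice got 60-day sustained-release DHT pellets 3 days before s.c. flank inoculation of 1.5 × 10⁷ CWR22Rv1 cells in Matrigel (one tumor/mouse). After one week, mice were randomised (10/group) to daily i.p. test compound in 0.3% HPC (25, 50, 100 mg/kg), HPC alone or no treatment for 10 days. Tumors were measured three times weekly; volume = 3.14 × length × width × depth/6. Nuclear Stat5/Stat3 in harvested tumors were compared by mixed-model ANOVA with Bonferroni-adjusted pairwise tests.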

[21] = biological target: T3, Stat5a/b; experiment: Cell-based immunoassay for tyrosine-phosphorylated Stat5a/b in T47D cells; settings: read-out: IC50, phosphorylation of Stat5a/b, 2 h, then hPrl
[22] = tested on: panel of 50 kinases; experiment: Kinase activity profiling; type: biochemical; settings: 1 μM final concentration
How it was run: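 Split-luciferase binding format, with the test compound first checked for false-positive activity against split-luciferase. Each Cfluc-kinase was co-translated with Fos-Nfluc in rabbit reticulocyte lysate at 30 C for 90 min. Lysate was incubated 30 min at room temperature with DMSO or 1 μM (final) test compound, then 1 h with a kinase-specific probe.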

[23] = tested on: primary CML cells; experiment: Colony formation of primary CML-chronic phase cells from patients; type: cell-based, human; settings: three CML-chronic phase patients, methylcellulose
[24] = tested on: SUP-B15, 12878 and 3798 cell lines; experiment: Cell viability; settings: 48 h, MTT
[25] = tested on: CML-blast crisis cell lines; experiment: Cell cycle analysis of CML cells; type: cell-based; settings: 5 μM, 48 h
[26] = biological target: T2, Stat5a; experiment: Stat5a dimerization by co-immunoprecipitation in PC-3 cells; type: cell-based; settings: read-out: IC50, Stat5a dimerization, FLAG- and MYC-tagged Stat5a, hPrl 10 nM 30 min
[27] = biological target: Jak2 (Homo sapiens, UniProt O60674); experiment: Jak2 phosphorylation in CWR22Rv1 cells, immunoprecipitation and immunoblot; type: cell-based
Chain of Jak2 (O60674 whole entry): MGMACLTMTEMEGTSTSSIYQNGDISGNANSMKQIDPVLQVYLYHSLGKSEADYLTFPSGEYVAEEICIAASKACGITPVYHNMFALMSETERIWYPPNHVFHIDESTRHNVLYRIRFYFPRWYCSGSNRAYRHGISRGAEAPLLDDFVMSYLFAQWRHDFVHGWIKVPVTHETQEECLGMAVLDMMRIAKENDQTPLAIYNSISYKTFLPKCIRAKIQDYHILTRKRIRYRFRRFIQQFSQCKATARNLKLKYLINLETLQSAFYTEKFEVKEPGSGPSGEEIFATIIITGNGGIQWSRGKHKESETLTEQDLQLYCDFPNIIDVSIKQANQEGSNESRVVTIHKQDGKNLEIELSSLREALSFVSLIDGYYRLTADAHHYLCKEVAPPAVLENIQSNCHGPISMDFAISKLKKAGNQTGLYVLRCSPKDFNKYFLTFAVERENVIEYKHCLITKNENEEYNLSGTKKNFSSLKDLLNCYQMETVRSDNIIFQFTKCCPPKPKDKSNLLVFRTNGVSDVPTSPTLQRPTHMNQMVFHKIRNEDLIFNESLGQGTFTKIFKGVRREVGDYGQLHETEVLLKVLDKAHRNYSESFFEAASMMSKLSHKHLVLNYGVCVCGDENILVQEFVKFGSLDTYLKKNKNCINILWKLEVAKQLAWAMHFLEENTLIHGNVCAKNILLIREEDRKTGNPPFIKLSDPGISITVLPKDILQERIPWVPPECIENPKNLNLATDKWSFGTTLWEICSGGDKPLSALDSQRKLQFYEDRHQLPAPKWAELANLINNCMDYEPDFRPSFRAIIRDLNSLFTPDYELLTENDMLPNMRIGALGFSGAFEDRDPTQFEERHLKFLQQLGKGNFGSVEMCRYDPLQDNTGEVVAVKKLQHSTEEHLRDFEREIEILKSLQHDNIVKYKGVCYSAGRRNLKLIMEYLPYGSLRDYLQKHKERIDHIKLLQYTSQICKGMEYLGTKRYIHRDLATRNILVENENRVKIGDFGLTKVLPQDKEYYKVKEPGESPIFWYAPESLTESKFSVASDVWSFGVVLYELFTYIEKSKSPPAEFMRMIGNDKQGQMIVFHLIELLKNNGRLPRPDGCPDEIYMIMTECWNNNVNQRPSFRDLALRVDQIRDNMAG

[28] = tested on: patient-derived PCs; experiment: Ex vivo organ explant culture of patient-derived prostate cancers; design: species or system human; settings: 7 days ex vivo explant organ culture
How it was run: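 Patient-derived prostate cancers from radical prostatectomies (n=11, Gleason 7) were grown as explant organ cultures for 7 days with test compound or control compound at set concentrations. A pre-culture zero sample was formalin-fixed for baseline nuclear Stat5a/b. Explants were scored by Stat5a/b immunohistochemistry and TUNEL.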

[29] = biological target: T1, Stat3; experiment: Stat3 luciferase reporter assay in LNCaP cells; type: cell-based; settings: 6.0 μM, IL-6 50 ng/ml 16 h
How it was run: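 LNCaP cells were co-transfected with Stat3 (0.25 μg), IL-6 receptor (0.25 μg), Stat3-luciferase reporter (0.5 μg) and a normalisation plasmid (0.025 μg). Cells were serum-starved 10 h, pretreated with 6.0 μM test compound or control compound, and stimulated 16 h with 50 ng/ml IL-6. Relative luciferase activity is reported as the mean ± S.E. of three independent experiments run in triplicate.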

[30] = tested on: LNCaP and CWR22Rv1 cells; experiment: Cell cycle analysis of PC cells; type: cell-based, human; settings: LNCaP and CWR22Rv1, 72 h
How it was run: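 LNCaP and CWR22Rv1 cells were treated with test compound, vehicle or control compound for up to 72 h. Cells were fixed, stained with propidium iodide plus RNase A, and analysed by flow cytometry in the FL-2 channel.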

[31] = biological target: T2, Stat5a; experiment: Stat5a luciferase reporter gene assay; type: cell-based; settings: read-out: IC50, transcriptional activity of Stat5a; PC-3 cells, β-casein-luciferase, hPrl 10 nM 16 h
[32] = side-by-side with IST5-002, data not shown

Structure (SMILES): Nc1ncnc2c1ncn2[C@@H]1O[C@H](COP(=O)(O)O)[C@@H](O)[C@H]1O [AMP]
effect on Stat5a/b activation and transcriptional activity [1, 32]: no effect

Stat3 nuclear translocation [2]: effectively suppressed
Structure (SMILES): Cc1cc(Nc2nc(N[C@@H](C)c3ncc(F)cn3)ncc2Cl)n[nH]1 [AZD1480, reference compound]

Structure (SMILES): Nc1nc(F)nc2c1ncn2[C@@H]1O[C@H](CO)[C@@H](O)[C@@H]1O [Fludarabine, fludarabine]
Stat1 phosphorylation and activation [3]: inhibit
Stat5 activity [4]: not affecting

Structure (SMILES): Nc1nc2c(ncn2[C@@H]2O[C@H](COP(=O)(O)O)[C@@H](O)[C@H]2O)c(=O)[nH]1 [GMP]
effect on Stat5a/b activation and transcriptional activity [1, 32]: no effect

Structure (SMILES): O=P(O)(O)OC[C@H]1O[C@@H](n2cnc3c(NCc4ccccc4)ncnc32)[C@H](O)[C@@H]1O [IST5-002, N6-benzyladenosine-5-monophosphate]
viability of cell lines from other tissues ([5]; A549, CAPAN, T47D, HT1080, HepG2, COS-7): not affected
viability of cells with high Stat5a/b activation ([5]; CWR22Rv1 and K562, side-by-side): suppressed viability
viability of cell lines with low or no Stat5a/b activation ([5]; RC170N normal prostate epithelial cell line, HT1080): did not affect viability
increase in dead cells [6]: 5 fold
viability of CWR22Rv1 cells depleted of Stat5a/b (shStat5a/b) [7]: did not further affect
decrease in the number of viable PC cells expressing control shRNA ([7]; CWR22Rv1): 40%
IC50 [8]: 3.5 µM
concentration that abrogated Stat5a nuclear translocation [9]: 15 µM
reduction of binding of Stat5a/b to its DNA target sequence [10]: approximately 50%
Stat3 nuclear translocation [2]: no demonstrable effect
increase in caspase-3 activation [11]: 3 fold
growth of imatinib-sensitive and -resistant CML cells [12]: blocked the growth
concentration that blocked Bcr-Abl-induced Stat5a/b phosphorylation [13]: 5 µM
IC50 [14]: 12 µM
CISH expression change [15]: −2.3 fold
Cyclin D2 expression change [15]: −2.3 fold
Myc expression change [15]: −1.7 fold
Pim1 expression change [15]: −1.7 fold
Pim2 expression change [15]: −1.7 fold
SOCS3 expression change [15]: −1.3 fold
TRIB2 expression change [15]: −1.4 fold
increase of nucleosomal DNA fragmentation [16]: 230%
Bcr-Abl tyrosine phosphorylation levels [17]: did not affect
expression of Bcl-xL and cyclin D1 [18]: reduced expression
activity of PAK1/2 [19]: no specific inhibition
decrease of nuclear Stat5a/b content in tumors ([20]; 25 mg/kg i.p. daily): 60%
decrease of nuclear Stat5a/b content in tumors ([20]; 50 mg/kg i.p. daily): 78%
decrease of nuclear Stat5a/b content in tumors ([20]; 100 mg/kg i.p. daily): 90%
Tumor growth ([20]; 25, 50 or 100 mg/kg i.p. daily, all treatment groups vs control groups): significantly (P<0.001) suppressed
viable tumor cells in xenograft tumors ([20]; IST5-002 groups vs. vehicle): massive loss of viable tumor cells
Intratumor levels of nuclear Stat3 ([20]; any of the doses tested): not altered
IC50 [21]: 24.8 µM
inhibition of kinases in a panel of 50 kinases [22]: no specific inhibition
number of viable colonies of primary CML cells [23]: dramatic decrease
viability of EBV-immortalized B-cells that express no active Stat5a/b ([24]; 12878, 3798 cell lines): only marginal or no effect
viability of SUP-B15 (Bcr-Abl-driven ALL cell line) [24]: decreased viability
apoptosis in cell cycle analysis [25]: increase in apoptosis
IC50 [26]: 11 µM
Phosphorylation of Jak2 [27]: unaffected
patient-derived PCs that responded by extensive loss of viable epithelium [28]: Eight out of 11
concentration at which loss of viable epithelium started ([28]; responders): 25 µM
transcriptional activity of Stat3 [29]: failed to block
fraction of dead cells (sub-G1) in cell cycle analysis [30]: increased the fraction of dead cells
IC50 [31]: 1.5 µM

Structure (SMILES): Nc1ncnc2c1ncn2[C@@H]1O[C@@H]2COP(=O)(O)O[C@H]2[C@H]1O [cyclic AMP]
effect on Stat5a/b activation and transcriptional activity [1]: no effect
